In ChEMBL document CHEMBL2311469, “Development of new cathepsin B inhibitors: combining bioisosteric replacements and structure-based design to explore the structure-activity relationships of nitroxoline derivatives” (J Med Chem, 2013):
The source made the active and inactive calls. The calls are words filed in the database; no cut-off is given here.

Legend:
[1] = biological target: T1, Cathepsin B (Homo sapiens, UniProt P07858); experiment: Noncompetitive inhibition of human recombinant cathepsin B exopeptidase activity using Abz-Gly-Ile-Val-Arg-Ala-Lys(Dnp)-OH substrate
Procedure, shortened: (§1)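 Human recombinant catB, preactivated 5 min at 37 °C in assay buffer containing 0.1% PEG 8000, 5 mM DTT and 1.5 mM EDTA. […] Exopeptidase: 60 mM acetate pH 5.0, Abz-GIVRAK(Dnp)-OH 1/3/6 μM (Km 6.3 μM). Inhibitor 0–200 μM, 5% DMSO, 37 °C, fluorescence rate; two runs in duplicate.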

[2] = biological target: T1, Cathepsin B; experiment: Uncompetitive inhibition of human recombinant […] assessed as inhibition constant for enzyme-substrate-inhibitor complex
[3] = biological target: T1, Cathepsin B; experiment: Inhibition of human recombinant cathepsin B exopeptidase activity using Abz-Gly-Ile-Val-Arg-Ala-Lys(Dnp)-OH substrate
[4] = biological target: T1, Cathepsin B; experiment: Mixed inhibition of human recombinant cathepsin B endopeptidase activity using Z-Arg-Arg-AMC substrate assessed as inhibition constant for enzyme-substrate-inhibitor complex
[5] = biological target: T1, Cathepsin B; experiment: Mixed inhibition of human recombinant cathepsin B […] assessed as inhibition constant for enzyme-inhibitor complex
[6] = biological target: T1, Cathepsin B; experiment: Inhibition of human recombinant cathepsin B endopeptidase activity using Z-Arg-Arg-AMC substrate
[7] = species on record: Homo sapiens; experiment: Selectivity ratio of Ki for human liver cathepsin H to Ki for human recombinant cathepsin B
[8] = species on record: Homo sapiens; experiment: Selectivity ratio of Ki for human recombinant cathepsin L to Ki for human recombinant cathepsin B
[9] = biological target: Procathepsin L (Homo sapiens, UniProt P07711); experiment: Competitive inhibition of human recombinant cathepsin L endopeptidase activity using Z-FR-AMC substrate expressed in Escherichia coli assessed as inhibition constant for enzyme-inhibitor complex
Procedure, shortened: (§2)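 Ki from rates at three substrate levels with inhibitor at 0, 20, 40, 60, 80, 100 and 200 μM. Enzymes were preactivated 5 min at 37 °C. CatL (recombinant, E. coli): 100 mM acetate pH 5.5, Z-Phe-Arg-AMC 0.5/1/4 μM. CatH (native, human liver): 100 mM phosphate pH 6.8, Arg-AMC 20/80/160 μM. Buffers held 0.1% PEG 8000, 5 mM DTT and 1.5 mM EDTA, plus 5% DMSO. Two runs in duplicate.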

[10] = biological target: T2, Pro-cathepsin H (Homo sapiens, UniProt P09668); experiment: Uncompetitive inhibition of human liver cathepsin H endopeptidase activity using R-AMC substrate assessed as inhibition constant for enzyme-substrate-inhibitor complex; procedure, shortened: as §2
T2 sequence (P09668 whole entry): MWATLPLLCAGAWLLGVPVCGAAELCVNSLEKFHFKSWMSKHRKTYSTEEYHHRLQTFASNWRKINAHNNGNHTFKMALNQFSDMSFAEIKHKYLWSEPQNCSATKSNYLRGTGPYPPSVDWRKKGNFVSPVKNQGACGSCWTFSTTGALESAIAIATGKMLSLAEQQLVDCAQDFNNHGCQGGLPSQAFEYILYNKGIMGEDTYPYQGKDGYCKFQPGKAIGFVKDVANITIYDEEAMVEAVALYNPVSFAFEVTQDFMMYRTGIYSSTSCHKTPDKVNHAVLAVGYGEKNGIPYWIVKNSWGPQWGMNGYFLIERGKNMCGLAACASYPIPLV

[11] = biological target: T1, Cathepsin B; experiment: Mixed inhibition of human recombinant cathepsin B exopeptidase activity using Abz-Gly-Ile-Val-Arg-Ala-Lys(Dnp)-OH substrate assessed as inhibition constant for enzyme-substrate-inhibitor complex
Procedure, shortened: (§3)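 Recombinant human catB was preactivated for 5 min at 37 °C in 60 mM acetate pH 5.0 with 0.1% PEG 8000, 5 mM DTT and 1.5 mM EDTA. Abz-GIVRAK(Dnp)-OH was used at 1, 3 and 6 μM (Km 6.3 μM), with inhibitor at 0–200 μM (seven levels) and 5% DMSO. […] Run twice, each in duplicate.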

[12] = biological target: T1, Cathepsin B; experiment: Mixed inhibition of human recombinant cathepsin B exopeptidase activity using Abz-Gly-Ile-Val-Arg-Ala-Lys(Dnp)-OH substrate assessed as inhibition constant for enzyme-inhibitor complex; procedure, shortened: as §3
[13] = test system: MCF-10A; experiment: Increase in proliferation of human MCF10A neoT cells expressing c-Ha-Ras oncogene at 2.5 uM measured at 15 mins interval up to 3 days; assay type: ADME, cell-based
Procedure, shortened: (§4)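 MCF-10A neoT cells, 7500 per well, monitored on the xCELLigence impedance system (cell index read every 15 min). After ~10 h, in log growth, 2.5 or 5 μM compound or 0.2% DMSO was added. Run for 72 h, with medium containing inhibitor renewed every 24 h.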

[14] = test system: MCF-10A; experiment: Increase in proliferation of human MCF10A neoT cells expressing c-Ha-Ras oncogene at 5 uM measured at 15 mins interval up to 3 days; assay type: ADME, cell-based; procedure, shortened: as §4
[15] = test system: MCF-10A; experiment: Cytotoxicity against human MCF10A neoT cells expressing c-Ha-Ras oncogene at 5 uM measured at 15 mins interval up to 3 days; assay type: cell-based; procedure, shortened: as §4
[16] = test system: MCF-10A; experiment: Cytotoxicity against human MCF10A neoT cells expressing c-Ha-Ras oncogene at 2.5 uM measured at 15 mins interval up to 3 days; assay type: cell-based; procedure, shortened: as §4
[17] = test system: MCF-10A; experiment: Inhibition of human MCF10A neoT cell invasion expressing c-Ha-Ras oncogene at 5 uM after 30 mins relative to DMSO-treated control; assay type: functional; settings: 72 h, in the assay text read “after 72 hrs” for “after 30 mins”
Procedure, shortened: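 xCELLigence CIM-16 invasion assay. Upper chamber coated with 5 mg/mL Matrigel; lower well coated with bovine fibronectin. Compound 5 μM or 0.05% DMSO in both chambers, equilibrated 30 min at 37 °C. Then 3 × 10^4 cells seeded in serum-free medium, cell index read every 15 min for 72 h. Invasion = cell index with compound / DMSO; mean ± SD, n = 4, two experiments.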

[18] = biological target: T2, Pro-cathepsin H; experiment: Noncompetitive inhibition of human liver cathepsin H endopeptidase activity using R-AMC substrate assessed as inhibition constant for enzyme-substrate-inhibitor complex
Procedure, shortened: (§5)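 Native catH isolated from human liver was preactivated for 5 min at 37 °C in 100 mM phosphate pH 6.8 with 0.1% PEG 8000, 5 mM DTT and 1.5 mM EDTA. Arg-AMC was used at 20, 80 and 160 μM, with inhibitor at 0–200 μM (seven levels) and 5% DMSO. […] Run twice in duplicate.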

[19] = biological target: T2, Pro-cathepsin H; experiment: Noncompetitive inhibition of human liver cathepsin H endopeptidase activity using R-AMC substrate assessed as inhibition constant for enzyme-inhibitor complex; procedure, shortened: as §5
[20] = biological target: T1, Cathepsin B; settings: MCF10A neoT, 5 uM
[21] = biological target: T1, Cathepsin B; settings: MCF10A neoT, 5 uM; remark: listed apart in the source
[22] = biological target: T1, Cathepsin B; experiment: Competitive inhibition of human recombinant cathepsin B exopeptidase activity using Abz-Gly-Ile-Val-Arg-Ala-Lys(Dnp)-OH substrate assessed as inhibition constant for enzyme-inhibitor complex; procedure, shortened: as §1
[23] = biological target: T1, Cathepsin B; experiment: Inhibition of human recombinant cathepsin B exopeptidase activity using Abz-Gly-Ile-Val-Arg-Ala-Lys(Dnp)-OH substrate at 50 uM
Procedure, shortened: (§6)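 Single-point screen at 50 μM inhibitor with 5% DMSO and 0.01% Triton X-100, at 37 °C. Endopeptidase: catB 5 nM with Z-Arg-Arg-AMC 5 μM, phosphate pH 6.0, ex 380/em 460 nm. Exopeptidase: catB 0.5 nM with Abz-GIVRAK(Dnp)-OH 1 μM, acetate pH 5.0, ex 320/em 420 nm. Relative inhibition = 100(1 − vi/vo). Two runs in duplicate.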

[24] = biological target: T1, Cathepsin B; experiment: Inhibition of human recombinant cathepsin B endopeptidase activity using Z-Arg-Arg-AMC substrate at 50 uM; procedure, shortened: as §6
[25] = biological target: T1, Cathepsin B; experiment: Noncompetitive inhibition of cathepsin B (unknown origin) exopeptidase activity assessed as inhibition constant for enzyme-inhibitor complex
[26] = biological target: T1, Cathepsin B; experiment: Mixed inhibition of cathepsin B (unknown origin) endopeptidase activity assessed as inhibition constant for enzyme-substrate-inhibitor complex
[27] = biological target: T1, Cathepsin B; experiment: Mixed inhibition of cathepsin B (unknown origin) endopeptidase activity assessed as inhibition constant for enzyme-inhibitor complex

Sequence of Procathepsin L (P07711 whole entry): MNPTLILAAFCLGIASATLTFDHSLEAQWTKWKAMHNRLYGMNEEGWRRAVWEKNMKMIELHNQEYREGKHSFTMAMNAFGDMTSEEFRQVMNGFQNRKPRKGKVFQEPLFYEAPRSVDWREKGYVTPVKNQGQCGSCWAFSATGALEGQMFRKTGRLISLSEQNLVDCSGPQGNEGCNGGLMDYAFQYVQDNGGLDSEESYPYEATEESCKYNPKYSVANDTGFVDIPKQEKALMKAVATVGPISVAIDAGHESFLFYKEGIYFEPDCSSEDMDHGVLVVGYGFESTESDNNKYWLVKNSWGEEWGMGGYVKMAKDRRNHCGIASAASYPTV

Compound	Ki [1]	Ki [4]	Ki [5]	also measured
O=[N+]([O-])c1cc([N+](=O)[O-])c2cccnc2c1O	146 µM	–	–	Ki [2]: 72 µM
O=[N+]([O-])c1ccc(N2CCCC2)c2ncccc12	–	–	–	inhibition [3]: inactive
CCOC(=O)C1CCN(c2ccc([N+](=O)[O-])c3cccnc23)CC1	38 µM	113 µM	162 µM	–
CCOC(=O)[C@@H]1CCCC[C@@H]1NCc1cc([N+](=O)[O-])c2cccnc2c1O	130 µM	74 µM	132 µM	–
O=[N+]([O-])c1cc(CNCc2ccccc2)c(O)c2ncccc12	154 µM	58 µM	198 µM	–
CCNCc1cc([N+](=O)[O-])c2cccnc2c1O	136 µM	82 µM	117 µM	–
C#CCNc1ccc([N+](=O)[O-])c2cccnc12	–	–	–	inhibition [3]: inactive; inhibition [6]: inactive
O=S(=O)(O)c1ccc(O)c2ccccc12	–	–	–	inhibition [6]: inactive
Nc1c(Br)cc([N+](=O)[O-])c2ccccc12	212 µM	–	–	Ratio Ki [7]: 11; Ratio Ki [8]: > 6; Ki [9]: 182 µM; Ki [10]: 354 µM; Ki [2]: 32 µM
Nc1ccc([N+](=O)[O-])c2ccccc12	147 µM	111 µM	217 µM	–
CCOC(=O)N1CCN(Cc2cc([N+](=O)[O-])c3cccnc3c2O)CC1	156 µM	87 µM	129 µM	–
N#CCN(Cc1ccccc1)Cc1cc([N+](=O)[O-])c2cccnc2c1O	–	–	–	Ki [11]: 8 µM; Ki [12]: 79 µM; Ki [2]: 19 µM
O=[N+]([O-])c1cc(CN2CCN(Cc3cccnc3)CC2)c(O)c2ncccc12	364 µM	171 µM	311 µM	–
O=[N+]([O-])c1ccc(N2CCCC2)c2ccccc12	34 µM	277 µM	170 µM	Ratio Ki [7]: 7; Ratio Ki [8]: > 6; Ki [9]: 245 µM; Ki [10]: 251 µM
O=[N+]([O-])c1ccc(N2CCOCC2)c2ncccc12	155 µM	153 µM	180 µM	–
N#CCNCc1cc([N+](=O)[O-])c2cccnc2c1O	426 µM	–	–	Activity [13]: 113%; Activity [14]: 117%; Activity [15]: Non-toxic; Activity [16]: Non-toxic; inhibition at 5 µM [17]: 80%; Ratio Ki [7]: 24; Ratio Ki [8]: 23; Ki [9]: 124 µM; Ki [18]: 129 µM; Ki [19]: 129 µM; Ki [2]: 5 µM; inhibition [20]: Active; inhibition [21]: Active
CCN(CC)C(=O)C1CCCN(c2ccc([N+](=O)[O-])c3cccnc23)C1 (racemic)	–	117 µM	155 µM	Ki [11]: 36 µM; Ki [12]: 105 µM
O=C(O)c1cc([N+](=O)[O-])c2cccnc2c1O	–	–	–	Ki [22]: 221 µM; Ki [2]: 117 µM

Compound	Ki [1]	Ki [4]	Ki [5]	also measured
O=C(O)[C@@H]1CCCC[C@@H]1NCc1cc([N+](=O)[O-])c2cccnc2c1O	–	125 µM	181 µM	Ki [22]: 250 µM
O=[N+]([O-])c1ccc(O)c2ncccc12 [NITROXOLINE]	–	–	–	Ratio Ki [7]: 7.4; Ratio Ki [8]: 4.8; inhibition [23]: 24.7%; inhibition [24]: 21.9%; Ki [25]: 272 µM; Ki [26]: 39.5 µM; Ki [27]: 154 µM
C[C@@H]1CCCCN1Cc1cc([N+](=O)[O-])c2cccnc2c1O	243 µM	116 µM	203 µM	–
O=[N+]([O-])c1cc(CN2CCN(Cc3ccncc3)CC2)c(O)c2ncccc12	162 µM	94 µM	143 µM	–
O=[N+]([O-])c1ccc(NCc2ccccn2)c2ncccc12	47 µM	87 µM	107 µM	–
O=[N+]([O-])c1ccc(NCc2ccccc2)c2ncccc12	364 µM	127 µM	349 µM	–
CN(CC#N)Cc1cc([N+](=O)[O-])c2cccnc2c1O	172 µM	76 µM	126 µM	–
CN(CCc1ccccc1)c1ccc([N+](=O)[O-])c2cccnc12	350 µM	–	–	Ki [2]: 175 µM
CN(Cc1ccccc1)c1ccc([N+](=O)[O-])c2cccnc12	–	137 µM	242 µM	Ki [22]: 196 µM
CCCNC(=O)[C@H]1O[C@@H]1C(=O)N[C@H](C(=O)N1CCC[C@H]1C(=O)O)C(C)CC (single isomer, unassigned)	–	–	–	inhibition at 5 µM [17]: 48%
N#CCN(CC#N)c1ccc([N+](=O)[O-])c2ccccc12	–	–	–	inhibition [3]: inactive; inhibition [6]: inactive
O=[N+]([O-])c1ccc(O)c2ccccc12	–	84 µM	373 µM	inhibition [3]: inactive
CN(C)c1ccc([N+](=O)[O-])c2cccnc12	–	–	–	inhibition [3]: inactive; inhibition [6]: inactive
CC1CCN(c2ccc([N+](=O)[O-])c3cccnc23)CC1	24 µM	105 µM	207 µM	Ratio Ki [7]: 9; Ratio Ki [8]: 6; Ki [9]: 155 µM; Ki [18]: 221 µM; Ki [19]: 221 µM
O=[N+]([O-])c1ccc(N2CCOCC2)c2ccccc12	85 µM	125 µM	289 µM	–
Nc1c(O)cc(S(=O)(=O)O)c2ccccc12	–	–	–	inhibition [6]: inactive
N#CCNc1ccc([N+](=O)[O-])c2ccccc12	–	–	–	inhibition [3]: inactive; inhibition [6]: inactive
